Entries after “also recorded” stand apart in the source; their conditions may differ.
Columns and labels:
[1] = tested on: HPB-ALL cells; assay: Proliferation, total cell count over 3 days; type: cell-based, human; settings: 15 μM DAPT, 100 μM Tat-Ram13 or 100 μM Tat-mRam13
[2] = tested on: CCRF-CEM cells; assay: Time course of cell death, trypan blue exclusion assay; type: cell-based, human; settings: up to 24 h
Summary of the method: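 CCRF-CEM cells in complete RPMI-1640 (10% fetal calf serum, 5% CO2) were exposed to test peptide, control peptide or etoposide at the indicated concentrations, sampled over up to 24 h, and scored for viable cells by trypan blue exclusion.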

[3] = tested on: CCRF-CEM cells; assay: Cell morphology, phase-contrast and DNA; type: cell-based, human; settings: 100 μM Tat-Ram13 or 30 μM etoposide, 24 h
Summary of the method: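 Cells were seeded at 5×10^5 per well in glass-bottom dishes and incubated with or without test compound. They were then stained with Hoechst 33342 for 10 min and imaged by fluorescence or confocal microscopy.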

[4] = tested on: caspase-3 in CCRF-CEM cells; assay: Western blot of caspase-3 cleavage; type: cell-based, human; settings: 100 μM Tat-Ram13 or 30 μM etoposide
Summary of the method: (§1)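 CCRF-CEM cells (1×10^6) were treated with 100 μM test peptide, or with etoposide, for the indicated time. Cells were washed in ice-cold PBS and lysed in RIPA buffer with protease inhibitors. Lysate (25 μg) was run on SDS-PAGE and blotted to PVDF, then blocked in 5% skim milk/PBS-0.1% Tween 20 for 30 min. Primary antibodies (1:1000; β-actin 1:10,000) were applied overnight at 4 °C, then HRP secondary for 1 h at 4 °C, with chemiluminescent detection.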

[5] = tested on: PARP-1 in CCRF-CEM cells; assay: Western blot of PARP-1 cleavage; type: cell-based, human; settings: 100 μM Tat-Ram13 or 30 μM etoposide
Summary of the method: as §1

[6] = tested on: CCRF-CEM cells; assay: HMGB1 release, Western blot; type: cell-based, human; settings: Western blot of supernatant and pellet, etoposide 24 h
[7] = tested on: CCRF-CEM cells; assay: WST-8 cell viability assay; type: cell-based, human; settings: CCRF-CEM (Figure 7B)
Summary of the method: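 Cells at 5×10^4 cells/100 μL in complete medium (RPMI-1640, 10% fetal calf serum, 10 U/mL penicillin G, 10 μg/mL streptomycin) were exposed to various concentrations of test peptide in a 5% CO2 incubator for 24 h. WST-8 was added, and absorbance at 450 nm was read 1–2 h later. Viability was relative to an HBSS-added control (100%). Data are means ± SD.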

[8] = tested on: interactions between NICD and CSL; settings: human cell lysates; cited from earlier work

C[C@H](NC(=O)Cc1cc(F)cc(F)c1)C(=O)N[C@H](C(=O)OC(C)(C)C)c1ccccc1 [DAPT]
cell proliferation (total cell count) [1]: significant reduction in proliferation

COc1cc([C@@H]2c3cc4c(cc3[C@@H](O[C@@H]3O[C@@H]5CO[C@@H](C)O[C@H]5[C@H](O)[C@H]3O)[C@H]3COC(=O)[C@H]23)OCO4)cc(OC)c1O [etoposide]
time course of cell death [2]: occurred more slowly | cell morphology [3]: membrane blebbing and DNA fragmentation | caspase-3 cleavage [4]: did produce the cleaved fragment | cleavage of PARP-1 fragments (89 kDa) [5]: as etoposide did | HMGB1 release into the culture supernatant [6]: released very little HMGB1

RRQHGQLWFPEGF [Ram13]
cytotoxicity, role of the cell-penetrating part [7]: inactive; also recorded: lost its cytotoxicity | disruption of NICD-CSL interaction [8]: effectively disrupted interactions between NICD and CSL
